Reference: ChEMBL document CHEMBL1926665, “Anti-AIDS agents 85. Design, synthesis, and evaluation of 1R,2R-dicamphanoyl-3,3-dimethyldihydropyrano-[2,3-c]xanthen-7(1H)-one (DCX) derivatives as novel anti-HIV agents” (Eur J Med Chem, 2012)

Assays:
[1] = system: Human immunodeficiency virus 1; test: Antiviral activity against wild type HIV1 NL4-3 infected in human TZM-bl cells after 48 hrs by luciferase reporter gene assay; format: functional, organism-based; conditions: Human immunodeficiency virus 1, NL4-3, TZM-bl
Outline: (§1)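 Single-round infection of TZM-bl cells (NL4-3 or RTMDR1 strain), with luciferase reporter read-out. Virus at 200 TCID50 was mixed with eight four-fold serial dilutions of sample in growth medium, then incubated 48 h. Luciferase was read by luminometer. EC50 is the concentration giving a 50% drop in RLU versus virus control after background subtraction. Values are means of at least three independent experiments.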

[2] = Cytotoxicity against human TZM-bl cells by CytoTox-Glo assay; format: cell-based
[3] = Selectivity index, ratio of CC50 for human TZM-bl cells to EC50 for wild type HIV1 NL4-3 infected in human TZM-bl cells; format: toxicity, cell-based; conditions: read-out: Ratio CC50/EC50
Outline: (§2)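 Selectivity index is CC50 ÷ EC50. CC50 came from the CytoTox-Glo cytotoxicity kit run per the maker's protocol in TZM-bl cells. EC50 came from the 48 h single-round TZM-bl luciferase infection assay (200 TCID50 virus, eight four-fold dilutions) against the NL4-3 or RTMDR1 strain. Values are averaged from at least three independent experiments.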

[4] = system: Human immunodeficiency virus 1; test: Antiviral activity against drug-resistance HIV1 RTMDR1 infected in human TZM-bl cells after 48 hrs by luciferase reporter gene assay; format: functional, organism-based; conditions: Human immunodeficiency virus 1, RTMDR1, TZM-bl; outline: as §1
[5] = Selectivity index, ratio of CC50 for human TZM-bl cells to EC50 for drug-resistance HIV1 RTMDR1 infected in human TZM-bl cells; format: toxicity, cell-based; conditions: read-out: Ratio CC50/EC50; outline: as §2
[6] = system: Human immunodeficiency virus 1; test: Ratio of 2-EDCP EC50 to compound EC50 for wild type HIV1 NL4-3 infected in human TZM-bl cells; format: functional
[7] = system: Human immunodeficiency virus 1; test: Antiviral activity against wild type HIV1; format: functional, organism-based
[8] = system: Human immunodeficiency virus 1; test: Antiviral activity against drug-resistance HIV1; format: functional, organism-based

Molecule `COc1cc2c(c3oc4ccccc4c(=O)c13)[C@@H](OC(=O)C13CCC(C)(C(=O)O1)C3(C)C)[C@@H](OC(=O)C13CCC(C)(C(=O)O1)C3(C)C)C(C)(C)O2` (stereo partly drawn) has an EC50 [1] of 63 nM, a CC50 [2] greater than 14300 nM and a selectivity ratio [3] greater than 227. For the same molecule, the EC50 [4] was 74 nM, the selectivity ratio [5] was greater than 193 and the “Ratio EC50” value [6] was 1.5.
With `CC1(C)Oc2ccc3c(=O)c4ccccc4oc3c2[C@@H](OC(=O)C23CCC(C)(C(=O)O2)C3(C)C)[C@H]1OC(=O)C12CCC(C)(C(=O)O1)C2(C)C` (stereo partly drawn) the EC50 [1] was 308 nM, the CC50 [2] was greater than 29800 nM and the selectivity ratio [3] was greater than 96.8. The EC50 [4] was 546 nM and the selectivity ratio [5] was greater than 54.6.
For `COc1cc2c(c3oc4c(F)cccc4c(=O)c13)[C@@H](OC(=O)C13CCC(C)(C(=O)O1)C3(C)C)[C@@H](OC(=O)C13CCC(C)(C(=O)O1)C3(C)C)C(C)(C)O2` (stereo partly drawn), the EC50 [1] was 230 nM, the CC50 [2] was 7800 nM and the selectivity ratio [3] was 33.9.
Work on `COc1cc2c(c3oc4ccc(C#N)cc4c(=O)c13)[C@@H](OC(=O)C13CCC(C)(C(=O)O1)C3(C)C)[C@@H](OC(=O)C13CCC(C)(C(=O)O1)C3(C)C)C(C)(C)O2` (stereo partly drawn) yielded an EC50 [1] of 290 nM, a CC50 [2] greater than 13800 nM and a selectivity ratio [3] greater than 47.8.
Molecule `COc1cc2c(c3oc4ccc(CBr)cc4c(=O)c13)[C@@H](OC(=O)C13CCC(C)(C(=O)O1)C3(C)C)[C@@H](OC(=O)C13CCC(C)(C(=O)O1)C3(C)C)C(C)(C)O2` (stereo partly drawn) has an EC50 [1] of 4530 nM, a CC50 [2] greater than 25200 nM and a selectivity ratio [3] greater than 5.55.
Molecule `COc1cc2c(c3oc4cc(C)ccc4c(=O)c13)[C@@H](OC(=O)C13CCC(C)(C(=O)O1)C3(C)C)[C@@H](OC(=O)C13CCC(C)(C(=O)O1)C3(C)C)C(C)(C)O2` (stereo partly drawn) has an EC50 [1] of 95 nM, a CC50 [2] greater than 14000 nM and a selectivity ratio [3] greater than 147. The EC50 [4] was 363 nM and the selectivity ratio [5] was greater than 38.6.
Molecule `COc1cc2c(c3oc4ccccc4/c(=N\O)c13)[C@@H](OC(=O)C13CCC(C)(C(=O)O1)C3(C)C)[C@@H](OC(=O)C13CCC(C)(C(=O)O1)C3(C)C)C(C)(C)O2` (stereo partly drawn) has an EC50 [1] of 120 nM, a CC50 [2] greater than 13900 nM and a selectivity ratio [3] greater than 118.
`Cc1cc(=O)c2c(C)cc3c(c2o1)[C@@H](OC(=O)C12CCC(C)(C(=O)O1)C2(C)C)[C@@H](OC(=O)C12CCC(C)(C(=O)O1)C2(C)C)C(C)(C)O3` (stereo partly drawn) gave an EC50 [7] of 36 nM and an EC50 [8] of 490 nM.
With `COc1cc2c(c3oc4ccc(F)cc4c(=O)c13)[C@@H](OC(=O)C13CCC(C)(C(=O)O1)C3(C)C)[C@@H](OC(=O)C13CCC(C)(C(=O)O1)C3(C)C)C(C)(C)O2` (stereo partly drawn) the EC50 [1] was 100 nM, the CC50 [2] was 26000 nM and the selectivity ratio [3] was 260. For the same molecule, the EC50 [4] was 160 nM and the selectivity ratio [5] was 162.
Work on `COc1cc2c(c3oc4ccc(Br)cc4c(=O)c13)[C@@H](OC(=O)C13CCC(C)(C(=O)O1)C3(C)C)[C@@H](OC(=O)C13CCC(C)(C(=O)O1)C3(C)C)C(C)(C)O2` (stereo partly drawn) yielded an EC50 [1] of 1470 nM, a CC50 [2] of 9230 nM and a selectivity ratio [3] of 6.83.
Work on `COc1cc(C)c2c(=O)c3c(OC)cc4c(c3oc2c1)[C@@H](OC(=O)C12CCC(C)(C(=O)O1)C2(C)C)[C@@H](OC(=O)C12CCC(C)(C(=O)O1)C2(C)C)C(C)(C)O4` (stereo partly drawn) yielded an EC50 [1] of 140 nM, a CC50 [2] greater than 26800 nM and a selectivity ratio [3] greater than 192.
Molecule `COc1cc2c(c3oc4cc(C#N)ccc4c(=O)c13)[C@@H](OC(=O)C13CCC(C)(C(=O)O1)C3(C)C)[C@@H](OC(=O)C13CCC(C)(C(=O)O1)C3(C)C)C(C)(C)O2` (stereo partly drawn) has an EC50 [1] of 200 nM, a CC50 [2] of 9080 nM and a selectivity ratio [3] of 45.4.
`CCc1cc(=O)c2ccc3c(c2o1)[C@@H](OC(=O)C12CCC(C)(C(=O)O1)C2(C)C)[C@@H](OC(=O)C12CCC(C)(C(=O)O1)C2(C)C)C(C)(C)O3` (stereo partly drawn) gave an EC50 [7] of 70 nM, an EC50 [8] of 110 nM and an EC50 [1] of 89 nM. The CC50 [2] was 12100 nM, the selectivity ratio [3] was 136 and the EC50 [4] was 110 nM. The selectivity ratio [5] was 110.
`COc1cc2c(c3oc4cccc(O)c4c(=O)c13)[C@@H](OC(=O)C13CCC(C)(C(=O)O1)C3(C)C)[C@@H](OC(=O)C13CCC(C)(C(=O)O1)C3(C)C)C(C)(C)O2` (stereo partly drawn) showed an EC50 [1] of 330 nM, a CC50 [2] of 8100 nM and a selectivity ratio [3] of 24.5.
Molecule `COc1cc2c(c3oc4ccc(C)cc4c(=O)c13)[C@@H](OC(=O)C13CCC(C)(C(=O)O1)C3(C)C)[C@@H](OC(=O)C13CCC(C)(C(=O)O1)C3(C)C)C(C)(C)O2` (stereo partly drawn) has an EC50 [1] of 65 nM, a CC50 [2] of 11400 nM and a selectivity ratio [3] of 175. The EC50 [4] was 81 nM and the selectivity ratio [5] was 141.
`COc1ccc2c(=O)c3c(OC)cc4c(c3oc2c1)[C@@H](OC(=O)C12CCC(C)(C(=O)O1)C2(C)C)[C@@H](OC(=O)C12CCC(C)(C(=O)O1)C2(C)C)C(C)(C)O4` (stereo partly drawn) showed an EC50 [1] of 362 nM, a CC50 [2] greater than 13700 nM and a selectivity ratio [3] greater than 37.8.
Molecule `COc1cc2c(c3oc4cccc(C)c4c(=O)c13)[C@@H](OC(=O)C13CCC(C)(C(=O)O1)C3(C)C)[C@@H](OC(=O)C13CCC(C)(C(=O)O1)C3(C)C)C(C)(C)O2` (stereo partly drawn) has an EC50 [1] of 150 nM, a CC50 [2] of 11600 nM and a selectivity ratio [3] of 77.3. It also gave an EC50 [4] of 370 nM and a selectivity ratio [5] of 31.4.
Molecule `COc1cccc2oc3c4c(cc(OC)c3c(=O)c12)OC(C)(C)[C@H](OC(=O)C12CCC(C)(C(=O)O1)C2(C)C)[C@@H]4OC(=O)C12CCC(C)(C(=O)O1)C2(C)C` (stereo partly drawn) has an EC50 [1] of 1700 nM, a CC50 [2] of 11600 nM and a selectivity ratio [3] of 6.83.
`COc1cc2c(c3oc4c(C)cccc4c(=O)c13)[C@@H](OC(=O)C13CCC(C)(C(=O)O1)C3(C)C)[C@@H](OC(=O)C13CCC(C)(C(=O)O1)C3(C)C)C(C)(C)O2` (stereo partly drawn) gave an EC50 [1] of 1520 nM, a CC50 [2] of 4320 nM and a selectivity ratio [3] of 2.84.
`COc1cc2c(c3oc4cccc(F)c4c(=O)c13)[C@@H](OC(=O)C13CCC(C)(C(=O)O1)C3(C)C)[C@@H](OC(=O)C13CCC(C)(C(=O)O1)C3(C)C)C(C)(C)O2` (stereo partly drawn) gave an EC50 [1] of 62 nM, a CC50 [2] greater than 13900 nM and a selectivity ratio [3] greater than 224. For the same molecule, the EC50 [4] was 65 nM and the selectivity ratio [5] was greater than 214.
Work on `COc1ccc2oc3c4c(cc(OC)c3c(=O)c2c1)OC(C)(C)[C@H](OC(=O)C12CCC(C)(C(=O)O1)C2(C)C)[C@@H]4OC(=O)C12CCC(C)(C(=O)O1)C2(C)C` (stereo partly drawn) yielded an EC50 [1] of 120 nM, a CC50 [2] of 10800 nM and a selectivity ratio [3] of 88.8. For the same molecule, the EC50 [4] was 420 nM and the selectivity ratio [5] was 25.7.
